Rows were chosen to be rich in hits. Some 1.3% of all compounds tested hit in one or more screens of this group.
Lipid droplet = modulators of hepatic lipid droplet formation; AML12 mouse hepatocytes, oleate lipid droplets, BODIPY imaging; inhibition, % at 6.5 µM; hit rate 0.4% among 240,000; AID 1656;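 active = lipid droplet intensity inhibited by at least 50%, with more than 500 cells counted; inconclusive = wells with under 300 cells, treated as cytotoxic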
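Assay system: AML12 hepatocytes (mouse); Probe or stimulus: oleic acid at 100 µM to induce lipid droplet formation; Dosing: compound at 6.5 µM only; Schedule: compound with oleate, overnight; Detection: fluorescence imaging, 20x objective, two fields per well; Measure: % inhibition of lipid droplet signal.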
procasp3 activ = activates human procaspase-3; hit rate 0.11% among 330,000; P42574; recombinant procaspase-3 D3A, Ac-DEVD-pNA absorbance 405 nm; activation, % at 8.5 µM;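 active = activation above the mean of all tested compounds plus 3 SD, cut at about 21% in these data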;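 also: 0% = DMSO alone and 100% = DMSO wells spiked with extra 5 µM PC-3 D3A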
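Assay system: Autoprocessing-dead procaspase-3 D3A mutant enzyme; also added: Ac-DEVD-pNA; doses: one concentration, 8.5 µM nominal, 0.8% DMSO; times: 1 h compound preincubation, 2 h substrate hydrolysis at 25 °C; technique: 405 nm absorbance of p-nitroaniline, reads at 0 and 120 min; measure: % activation between DMSO and enzyme-spiked controls; repeats: single replicate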
procasp7 counter = counter-screen: procaspase-7 (human) activation; hit rate 0.093% among 330,000; AID 463210; activation, % at 8.5 µM; recombinant procaspase-7, Ac-DEVD-pNA absorbance 405 nm; D23A/D198A/D206A triple mutant, cannot self-cleave; scale: DMSO 0, 5 µM enzyme 100;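 active = percent activation above the screen-wide mean plus 3 SD, cut at about 25% in these data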
Target sequence (P55210 whole entry D23A/D198A/D206A): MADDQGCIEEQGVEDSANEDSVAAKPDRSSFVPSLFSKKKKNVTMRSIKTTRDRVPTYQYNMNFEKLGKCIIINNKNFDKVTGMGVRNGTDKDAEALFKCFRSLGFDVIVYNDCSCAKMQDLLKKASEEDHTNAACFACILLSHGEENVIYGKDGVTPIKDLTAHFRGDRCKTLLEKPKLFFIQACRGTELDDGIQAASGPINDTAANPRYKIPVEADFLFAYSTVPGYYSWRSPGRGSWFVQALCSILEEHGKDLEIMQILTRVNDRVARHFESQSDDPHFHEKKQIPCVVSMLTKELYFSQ
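Test system: Procaspase-7 triple mutant (PC-7 D3A). Also added: Ac-DEVD-pNA substrate, 400 µM as added. Schedule: 1 h enzyme–compound preincubation and 2 h substrate reaction, both 25 °C. Signal: p-Nitroaniline absorbance at 405 nm, read at 0 and 120 min. Control set: low DMSO alone, high DMSO plus 5 µM PC-7.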
GASC-1 inh = human JMJD2C demethylase inhibition | AID 2099 | inhibition, % at 2.35 µM | hit rate 0.069% among 330,000 | Q9H3R0 | GST-JMJD2C(1-420) H3K9me3 demethylation, DELFIA europium;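 active = more than half of a compound's replicate wells show inhibition beyond 50%, single wells judged on their own value; inconclusive = some, but no more than half, of replicates pass 50% inhibition; inactive = no replicate passes 50% inhibition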;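 also: signal counts dimethyl H3K9 product captured on neutravidin plate; 0% = median of DMSO wells and 100% = 0.3 times that DMSO median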
Target sequence (Q9H3R0 1-420 limits assumed): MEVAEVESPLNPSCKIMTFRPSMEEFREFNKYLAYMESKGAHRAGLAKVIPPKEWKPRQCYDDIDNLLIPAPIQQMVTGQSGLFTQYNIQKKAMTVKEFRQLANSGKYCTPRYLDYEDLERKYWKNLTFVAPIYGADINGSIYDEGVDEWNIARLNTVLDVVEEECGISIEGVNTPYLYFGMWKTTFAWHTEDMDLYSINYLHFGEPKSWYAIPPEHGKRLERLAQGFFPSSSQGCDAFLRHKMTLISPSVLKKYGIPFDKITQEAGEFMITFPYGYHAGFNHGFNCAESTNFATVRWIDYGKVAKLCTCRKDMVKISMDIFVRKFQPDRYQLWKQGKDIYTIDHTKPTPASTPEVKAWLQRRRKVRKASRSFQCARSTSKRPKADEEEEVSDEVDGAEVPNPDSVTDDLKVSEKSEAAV
VLA-4 inh = inhibition in a human VLA-4 binding assay. VLA-4 expressing cells, ligand binding flow cytometry. inhibition, % (about 7 µM as worked out from the volumes in the protocol). hit rate 0.2% among 330,000. AID 2557; in the data active = inhibition above about 50%
GRK2 aptamer HTS = blocks RNA aptamer binding to human GRK2; P25098; bead flow cytometry, FAM-aptamer displacement from GRK2; inhibition of aptamer binding, % at 10 µM; hit rate 0.59% among 330,000; AID 488847;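 active = inhibition of aptamer binding above 40%, roughly 3 SD of noise, on plates passing a quality check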;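 also: median bead fluorescence of bound FAM aptamer so fluorescent compounds give negative values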
VLA-4 allo CP = confirmation of allosteric modulators of human VLA-4 integrin; shares compounds with VLA-4 inh; hit rate 2% among 1,300; U937 cells, HUTS-21 LIBS mAb binding, flow cytometry; LDV ligand present at threefold Kd; inhibition, % at 6.7 µM; AID 2813; in the data active = inhibition above about 40%;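 also: 0% = ligand without compound and 100% = no ligand background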
* hit, by the source's call; ! = not confirmed by another sample.

What do the screens show for `Cc1cc(C)cc(OCC(=O)OCC(=O)NC2CCCCCC2)c1`?
procasp3 activ: -1; procasp7 counter: 4; VLA-4 inh: -13; GRK2 aptamer HTS: 0

How did COc1cc(-c2cc(C(=O)N3CCN(c4ccccn4)CC3)c3ccccc3n2)cc(OC)c1OC do in these assays?
procasp3 activ: 3; procasp7 counter: 17; GASC-1 inh: 137; VLA-4 inh: -6; GRK2 aptamer HTS: 0; VLA-4 allo CP: -6

What do the screens show for `O=C1Nc2ccccc2C12NCCc1c2[nH]c2ccccc12` (stereo unspecified)?
Lipid droplet: -7; procasp3 activ: 1; procasp7 counter: -7; GASC-1 inh: -1; VLA-4 inh: 4; GRK2 aptamer HTS: 1

Results for CCCCNC(=O)COC(=O)c1ccc(C)c(NC(=O)c2ccco2)c1 ?
Lipid droplet: -2; procasp3 activ: -2; procasp7 counter: 12; GASC-1 inh: -3; VLA-4 inh: 11; GRK2 aptamer HTS: 0

What do the screens show for `O=C(CSc1cn[nH]n1)Nc1ccc(Cl)cc1Cl`?
Lipid droplet: 12; procasp3 activ: 2; procasp7 counter: 1; GASC-1 inh: 6; VLA-4 inh: 6; GRK2 aptamer HTS: 0

How did NC(=O)OCC(O)COc1ccc(Cl)cc1 (stereo unspecified) do in these assays?
procasp3 activ: 12; procasp7 counter: -7; VLA-4 inh: 57*; GRK2 aptamer HTS: 3; VLA-4 allo CP: -6

Results for CCC(=O)c1cn(CC(=O)Nc2c(C)cccc2C)c2ccccc12 ?
Lipid droplet: -6; procasp3 activ: -1; procasp7 counter: 4; GASC-1 inh: -12; VLA-4 inh: 14; GRK2 aptamer HTS: 0; VLA-4 allo CP: 7

Results for COC(=O)Nc1ccc(S(=O)(=O)N2CCCc3ccccc32)cc1 ?
Lipid droplet: -26; procasp3 activ: -8; procasp7 counter: 0; GASC-1 inh: 0; VLA-4 inh: 79*; GRK2 aptamer HTS: 2; VLA-4 allo CP: 1

How did COc1ccc(OC)c(N=Cc2c(O)c3ccccc3oc2=O)c1 do in these assays?
Lipid droplet: -4; procasp3 activ: 14; procasp7 counter: 9; GASC-1 inh: -5; VLA-4 inh: -20; GRK2 aptamer HTS: 0

What do the screens show for `Cc1ccc(C)c(NC(=O)CN(C)C(=O)c2ccc(S(=O)(=O)N3CCCCCC3)cc2)c1`?
procasp3 activ: 7; procasp7 counter: 4; GASC-1 inh: -1; VLA-4 inh: 28; GRK2 aptamer HTS: 0

How did Nc1nc(CN2CCN(c3ccccc3F)CC2)nc(Nc2ccccc2)n1 do in these assays?
procasp3 activ: 3; procasp7 counter: 1; GASC-1 inh: 4; VLA-4 inh: 76*; GRK2 aptamer HTS: 0; VLA-4 allo CP: 0

How did CCOC(=O)c1c(C)nc2sc3c(=O)n(-c4ccc(C)cc4)cnc3c2c1-c1ccc(OC)cc1 do in these assays?
procasp3 activ: 3; procasp7 counter: 6; GASC-1 inh: 5; VLA-4 inh: 94*; GRK2 aptamer HTS: 1; VLA-4 allo CP: 11

Results for C=CCC[C@H](Cc1ccc(F)cc1)C(=O)OC[C@@H](C)NC(=O)[C@@H](CC=C)CC(=O)N[C@@H](CO)Cc1ccccc1 ?
procasp3 activ: -8; procasp7 counter: -4; GASC-1 inh: 3; VLA-4 inh: 63*; GRK2 aptamer HTS: 10; VLA-4 allo CP: -1

What do the screens show for `COc1cc([N+](=O)[O-])c2ncsc2c1`?
Lipid droplet: -22; procasp3 activ: 0; procasp7 counter: 2; GASC-1 inh: 0; VLA-4 inh: 10; GRK2 aptamer HTS: 0

How did Cc1ccccc1CNC(=O)c1ccc2nc(N3CCOCC3)sc2c1 do in these assays?
Lipid droplet: 34; procasp3 activ: 8; procasp7 counter: -9; GASC-1 inh: -12; VLA-4 inh: -4; GRK2 aptamer HTS: 0; VLA-4 allo CP: 11

How did CN(C)C(=O)CCc1ccc2c3c([nH]c2c1)[C@]1(CCc2ccccc2)[C@@H](C(=O)N2CCCCC2)C[C@H](CC(=O)NCc2ccco2)C(=O)N1CC3 do in these assays?
procasp3 activ: 1; procasp7 counter: 10; GRK2 aptamer HTS: 0

Results for Cc1ccc(S(=O)(=O)N2[C@@H](c3ccc(F)cc3)C(C(=O)O)=C[C@H]2CC2CCCC2)cc1 ?
procasp3 activ: -2; procasp7 counter: 1; GASC-1 inh: 2; VLA-4 inh: -24; GRK2 aptamer HTS: 1; VLA-4 allo CP: 0

How did CC(C)(C)OC(=O)n1cc(/C=N/NC(=O)c2ccco2)c2ccccc21 do in these assays?
Lipid droplet: 4; procasp3 activ: 5; procasp7 counter: -6; GASC-1 inh: -2; VLA-4 inh: 1; GRK2 aptamer HTS: 7

Results for O=C(O)c1cc(-c2ccc(Cl)c(Cl)c2)n(-c2ccccc2)n1 ?
Lipid droplet: -1; procasp3 activ: 6; procasp7 counter: -4; GASC-1 inh: -23; VLA-4 inh: 47; GRK2 aptamer HTS: 2; VLA-4 allo CP: -8

Results for COc1ccc(C(=O)NCCS(=O)(=O)N2CCN(C(=O)c3ccco3)CC2)cc1 ?
procasp3 activ: 5; procasp7 counter: -5; GASC-1 inh: 1; VLA-4 inh: 7; GRK2 aptamer HTS: 1

Results for Cc1ccc(C(CNS(=O)(=O)c2ccc(Br)cc2)N2CCN(C)CC2)cc1 (stereo unspecified) ?
procasp3 activ: 6; procasp7 counter: 7; GASC-1 inh: 22; VLA-4 inh: 11; GRK2 aptamer HTS: 0

Results for CC1CCCCC1NC(=O)C(C)N1C(=O)c2ccccc2C1=O (stereo unspecified) ?
procasp3 activ: 3; procasp7 counter: 0; GASC-1 inh: 11; VLA-4 inh: 5; GRK2 aptamer HTS: 1

What do the screens show for `CC(C)c1ccc(C2(C)NC(=O)N(CC(=O)NC3CCCC(C)C3C)C2=O)cc1` (stereo unspecified)?
procasp3 activ: 11; procasp7 counter: -2; GASC-1 inh: 6; VLA-4 inh: 52*; GRK2 aptamer HTS: 3; VLA-4 allo CP: 0

What do the screens show for `O=C(c1cc(-c2ccco2)nc2ccccc12)N1CCN(Cc2ccccc2)CC1`?
procasp3 activ: 2; procasp7 counter: -5; GASC-1 inh: 0; VLA-4 inh: 5; GRK2 aptamer HTS: 3; VLA-4 allo CP: -3
